ChEMBL document CHEMBL1126128, “Nonprostanoid prostacyclin mimetics. 3. Structural variations of the diphenyl heterocycle moiety” (J Med Chem, 1992)

How the values were obtained:
Assay type in all cases: functional
[1] = Inhibition of ADP-induced aggregation of human blood platelets in plasma
[2] = Compound was tested for inhibition of ADP-induced aggregation of blood platelets in human platelet rich plasma at >68 uM concentration
Method in brief: (§1)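 Human platelet-rich plasma with aggregation triggered by ADP and followed by aggregometry. Each test acid was run at one stated upper concentration, and the read-out is percent inhibition of aggregation at that concentration. Each value is from a single experiment or is the mean of duplicate determinations.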

[3] = Compound was tested for inhibition of ADP-induced aggregation of blood platelets in human platelet rich plasma at >76 uM concentration; method in brief: as §1
[4] = Compound was tested for inhibition of ADP-induced aggregation of blood platelets in human platelet rich plasma at >82 uM concentration; method in brief: as §1
[5] = Compound was tested for inhibition of ADP-induced aggregation of blood platelets in human platelet rich plasma at >84 uM concentration; method in brief: as §1
[6] = Compound was tested for inhibition of ADP-induced aggregation of blood platelets in human platelet rich plasma at >32 uM concentration; method in brief: as §1
[7] = Compound was tested for inhibition of ADP-induced aggregation of blood platelets in human platelet rich plasma at >60 uM concentration; method in brief: as §1
[8] = Compound was tested for inhibition of ADP-induced aggregation of blood platelets in human platelet rich plasma at >75 uM concentration; method in brief: as §1
[9] = Compound was tested for inhibition of ADP-induced aggregation of blood platelets in human platelet rich plasma at 20 uM concentration; method in brief: as §1
[10] = Compound was tested for inhibition of ADP-induced aggregation of blood platelets in human platelet rich plasma at <80 uM concentration; method in brief: as §1
[11] = Compound was tested for inhibition of ADP-induced aggregation of blood platelets in human platelet rich plasma at >65 uM concentration; method in brief: as §1
[12] = Compound was tested for inhibition of ADP-induced aggregation of blood platelets in human platelet rich plasma at >78 uM concentration; method in brief: as §1

IC50 ([1]; Homo sapiens, Plasma) | Structure (SMILES) | other results
> 82 µM | O=C(O)CCCCCCCCCc1nnc(-c2ccccc2)n1-c1ccccc1 | –
5 µM | O=C(O)COc1cccc(CCn2cnc(-c3ccccc3)c2-c2ccccc2)c1 | –
> 84 µM | O=C(O)CCCCCCCn1nc(-c2ccccc2)c2ccccc2c1=O | –
29.2 µM | O=C(O)CCCOc1ccc(-n2cnc(-c3ccccc3)c2-c2ccccc2)cc1 | –
> 68 µM | O=C(O)COc1cccc(CCc2nc(-c3cccc(Cl)c3)c(-c3cccc(Cl)c3)o2)c1 | Inhibition [2]: 0%
> 79 µM | O=C(O)CCCCCCCCOc1ncc(-c2ccccc2)c(-c2ccccc2)n1 | –
17 µM | O=C(O)COc1cccc(CCc2nc(-c3ccsc3)c(-c3ccsc3)o2)c1 | –
6.6 µM | O=C(O)CCCCCCCCc1nc(-c2ccccc2)c(-c2ccccc2)o1 | –
1.4 µM | O=C(O)COc1cccc(CCc2nc(-c3ccccc3F)c(-c3ccccc3F)o2)c1 | –
29.4 µM | O=C(O)CCCCCCCCN1C(=O)C(c2ccccc2)N(c2ccccc2)C1=O (stereo not drawn) | –
> 79 µM | O=C(O)COc1cccc(CCC(=O)NCC(c2ccccc2)c2ccccc2)c1 | –
– | O=C(O)CCCCCCCCn1cc(-c2ccccc2)c(-c2ccccc2)n1 [listing 1 of 2 here] | IC50 [1]: 5.8 µM
17.1 µM | O=C(O)COc1cccc(CCc2nc(-c3ccc(Cl)cc3)c(-c3ccc(Cl)cc3)o2)c1 | –
0.34 µM | Cc1ccc(-c2nc(CCc3cccc(OCC(=O)O)c3)oc2-c2ccc(C)cc2)cc1 | –
2.99 µM | O=C(O)COc1cccc(/C=C/c2nnc(-c3ccccc3)n2-c2ccccc2)c1 | –
24.5 µM | O=C(O)COc1cccc(CCn2nc(-c3ccccc3)c(-c3ccccc3)c2-c2ccccc2)c1 | –
0.87 µM | O=C(O)COc1cccc(CCn2cc(-c3ccccc3)c(-c3ccccc3)n2)c1 | –
8.19 µM | O=C(O)CCCCCCCn1cnc(-c2ccccc2)c1-c1ccccc1 | –
> 68 µM | O=C(O)CCCCCCCn1nc(-c2ccccc2)c(-c2ccccc2)c(-c2ccccc2)c1=O | –
4.4 µM | Cc1nc(-c2ccccc2)c(-c2ccccc2)n1CCCCCCCC(=O)O | –
> 78 µM | O=C(O)CCCCCCCSc1cc(-c2ccccc2)c(-c2ccccc2)nn1 | –
4.1 µM | O=C(O)CCCCCCCn1nc(-c2ccccc2)c(-c2ccccc2)cc1=O | –

IC50 ([1]; Homo sapiens, Plasma) | Structure (SMILES) | other results
> 81 µM | O=C(O)CCCCCCCCn1nnnc1C(c1ccccc1)c1ccccc1 | –
> 85 µM | O=C(O)CCCCCCCCn1nc(-c2ccccc2)c2ccccc2c1=O | –
> 65 µM | O=C(O)CCCCCCCSc1nnc(-c2ccccc2)c(-c2ccccc2)c1-c1ccccc1 | –
> 84 µM | O=C(O)CCCCCCCn1nnnc1C(c1ccccc1)c1ccccc1 | –
> 76 µM | O=C(O)CCCCOc1ccc(-n2cnc(-c3ccccc3)c2-c2ccccc2)cc1 | Inhibition [3]: 31%
> 85 µM | O=C(O)CCCCCCCCc1nnc(-c2ccccc2)n1-c1ccccc1 | –
0.4 µM | O=C(O)CCCCCCCCn1nc(-c2ccccc2)c(-c2ccccc2)c1-c1ccccc1 | –
> 84 µM | O=C(O)CCCCCCCCCCN(C(=O)c1ccccc1)c1ccccc1 | –
3.8 µM | O=C(O)CCCCCCCn1c(-c2ccccc2)nc(-c2ccccc2)c1-c1ccccc1 | –
58.4 µM | O=C(O)CCCCCCCCn1cnc(-c2ccccc2)c1-c1ccccc1 | –
5.2 µM | COc1ccc(-c2nc(CCc3cccc(OCC(=O)O)c3)oc2-c2ccc(OC)cc2)cc1 | –
10.7 µM | O=C(O)CCCCCCCCn1nnc(C(c2ccccc2)c2ccccc2)n1 | –
2.88 µM | O=C(O)COc1cccc(CCc2nc(-c3ccccc3)c(-c3ccccc3)[nH]2)c1 | –
1.57 µM | O=C(O)COc1cccc(CCn2nc(-c3ccccc3)n(-c3ccccc3)c2=O)c1 | –
2.1 µM | O=C(O)COc1cccc(CCn2nc(-c3ccccc3)c(-c3ccccc3)nc2=O)c1 | –
> 90 µM | O=C(O)CCCCCCCCN(C(=O)c1ccccc1)c1ccccc1 | –
> 82 µM | O=C(O)COc1cccc(-n2cnc(-c3ccccc3)c2-c2ccccc2)c1 | Inhibition [4]: 18%
> 88 µM | O=C(O)CCCCCCCc1nnc(-c2ccccc2)n1-c1ccccc1 | –
4.64 µM | O=C(O)CCCCCCCn1c(C(F)(F)F)nc(-c2ccccc2)c1-c1ccccc1 | –
> 74 µM | O=C(O)CCCCCCCSc1nnc(-c2ccccc2)c(-c2ccccc2)n1 | –
> 67 µM | O=C(O)CCCCCCCCn1nc(-c2ccccc2)c(-c2ccccc2)c(-c2ccccc2)c1=O | –
4.9 µM | O=C(O)CCCCCCCCn1nc(-c2ccccc2)c(-c2ccccc2)nc1=O | –

IC50 ([1]; Homo sapiens, Plasma) | Structure (SMILES) | other results
1.67 µM | O=C(O)COc1cccc(CCc2cc(-c3ccccc3)n(-c3ccccc3)n2)c1 | –
4.8 µM | O=C(O)COc1cccc(CCc2nc(-c3ccc(F)cc3)c(-c3ccc(F)cc3)o2)c1 | –
> 84 µM | O=C(O)COc1ccc(-n2cnc(-c3ccccc3)c2-c2ccccc2)cc1 | Inhibition [5]: 23%
7.2 µM | O=C(O)CCCCCCCCn1nc(-c2ccccc2)c(-c2ccccc2)cc1=O | –
> 82 µM | O=C(O)CCCCCCCCn1nccc1C(c1ccccc1)c1ccccc1 | –
0.86 µM | O=C(O)COc1cccc(CCc2nc(-c3ccccc3)c(-c3ccccc3)s2)c1 | –
29.7 µM | O=C(O)CCCCCCCCn1cc(-c2ccccc2)c(-c2ccccc2)nc1=O | –
> 32 µM | O=C(O)CCCCOc1cccc(-n2cnc(-c3ccccc3)c2-c2ccccc2)c1 | Inhibition [6]: 23%
> 60 µM | O=C(O)COc1cccc(CCc2nc(-c3ccc(C(F)(F)F)cc3)c(-c3ccc(C(F)(F)F)cc3)o2)c1 | Inhibition [7]: 1%
> 80 µM | O=C(O)CCCCCCCCn1ccc(C(c2ccccc2)c2ccccc2)n1 | –
35.9 µM | O=C(O)CCCCCCCOc1ncc(-c2ccccc2)c(-c2ccccc2)n1 | –
3.9 µM | O=C(O)CCCCCCCCn1c(-c2ccccc2)nc(-c2ccccc2)c1-c1ccccc1 | –
> 80 µM | O=C(O)COc1ccc(/C=C/c2nnc(-c3ccccc3)n2-c2ccccc2)cc1 | –
3.6 µM | O=C(O)COc1cccc(CCn2nnc(C(c3ccccc3)c3ccccc3)n2)c1 | –
12.7 µM | O=C(O)COc1cccc(CCc2nnc(-c3ccccc3)n2-c2ccccc2)c1 | –
4.5 µM | O=C(O)CCCCCCCCn1cc(-c2ccccc2)c(-c2ccccc2)n1 [listing 2 of 2 here] | –
0.75 µM | O=C(O)COc1cccc(CCn2ncc(-c3ccccc3)c2-c2ccccc2)c1 | –
> 81 µM | O=C(O)CCCCCCCCn1c(=O)c2ccccc2n(-c2ccccc2)c1=O | –
> 84 µM | O=C(O)CCCCCCCn1nc(-c2ccccc2)n(-c2ccccc2)c1=O | –
> 82 µM | O=C(O)COc1cccc(CCC(=O)NC(c2ccccc2)c2ccccc2)c1 | –
28.3 µM | CCc1ccc(-c2nc(CCc3cccc(OCC(=O)O)c3)oc2-c2ccc(CC)cc2)cc1 | –
3.04 µM | Cc1nc(-c2ccccc2)c(-c2ccccc2)n1CCCCCCCCC(=O)O | –

IC50 ([1]; Homo sapiens, Plasma) | Structure (SMILES) | other results
25.6 µM | O=C(O)CCCCCCCn1cc(-c2ccccc2)c(-c2ccccc2)nc1=O | –
11.6 µM | Cc1ccccc1-c1nc(CCc2cccc(OCC(=O)O)c2)oc1-c1ccccc1C | –
> 80 µM | O=C(O)COc1ccc(CCc2nnc(-c3ccccc3)n2-c2ccccc2)cc1 | –
12.6 µM | O=C(O)COc1cccc(CCc2nc(-c3ccc(Br)cc3)c(-c3ccc(Br)cc3)o2)c1 | –
7.2 µM | COc1cccc(-c2nc(CCc3cccc(OCC(=O)O)c3)oc2-c2cccc(OC)c2)c1 | –
> 63 µM | O=C(O)COc1cccc(CCc2cc(-c3ccccc3)n(C(c3ccccc3)c3ccccc3)n2)c1 | –
> 75 µM | Cc1cccc(-c2nc(CCc3cccc(OCC(=O)O)c3)oc2-c2cccc(C)c2)c1 | Inhibition [8]: 30%
> 20 µM | O=C(O)COc1cccc(CCc2nc3c4ccccc4c4ccccc4c3o2)c1 | inhibition at 20 µM [9]: 0%
4.1 µM | O=C(O)CCCCCCCCn1nc(-c2ccccc2)n(-c2ccccc2)c1=O | –
10.3 µM | O=C(O)CCCCCCCCn1cc(-c2ccccc2)c(-c2ccccc2)c1 | –
7.9 µM | O=C(O)CCCCCCCn1nc(-c2ccccc2)c(-c2ccccc2)nc1=O | –
< 80 µM | O=C(O)CCCOc1cccc(-n2cnc(-c3ccccc3)c2-c2ccccc2)c1 | Inhibition [10]: 57%
7.9 µM | O=C(O)CCCCCCCn1nnc(C(c2ccccc2)c2ccccc2)n1 | –
> 78 µM | O=C(O)CCCCCCCCN1C(=O)NC(c2ccccc2)(c2ccccc2)C1=O | –
> 65 µM | CSc1ccc(-c2nc(CCc3cccc(OCC(=O)O)c3)oc2-c2ccc(SC)cc2)cc1 | Inhibition [11]: 32%
> 82 µM | O=C(O)COc1cccc(Cn2cnc(-c3ccccc3)c2-c2ccccc2)c1 | –
1.9 µM | O=C(O)COc1cccc(CCn2nc(-c3ccccc3)c(-c3ccccc3)cc2=O)c1 | –
17.7 µM | O=C(O)COc1cccc(CCc2nc(-c3cccc(F)c3)c(-c3cccc(F)c3)o2)c1 | –
1.38 µM | O=C(O)CCCCCCCn1cc(-c2ccccc2)c(-c2ccccc2)n1 | –
7.4 µM | O=C(O)COc1cccc(CCc2nc(-c3cccs3)c(-c3cccs3)o2)c1 | –
> 78 µM | O=C(O)COc1cccc(CCc2nc(C3CCCCC3)c(C3CCCCC3)o2)c1 | Inhibition [12]: 25%
